We go through 15 compounds from ChEMBL document CHEMBL4385668, “Synthesis and in vitro anticancer activity of new gemcitabine-nucleoside analogue dimers containing methyltriazole or ester-methyltriazole linker” (Bioorg Med Chem Lett, 2019).

Usually IC50 stands for the midpoint of a concentration-inhibition curve.

One experiment deals with NHDF. Nature of the experiment: Cytotoxicity in human NHDF cells assessed as reduction in cell viability incubated for 72 hrs by SRB assay. The format is cell-based. Summed up: (§1)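 SRB assay of cell viability in human cancer lines (HeLa, KB, A549, U87, HepG2) and normal dermal fibroblasts (HDF). IC50 values are […] of three independent experiments.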
For the next experiment, the system named is A549. Nature of the experiment: Cytotoxicity in human A549 cells assessed as reduction in cell viability incubated for 72 hrs by SRB assay. It is filed as functional, cell-based. To be noted: A549, 72 h. Summed up:
as §1
(In general: In SRB staining, fixed cells bind dye roughly in proportion to their protein.)

A further experiment concerns HeLa. The experiment can be described thus: Cytotoxicity in human HeLa cells assessed as reduction in cell viability incubated for 72 hrs by SRB assay. It is filed as functional, cell-based. Summed up: as §1
The next experiment deals with KB. The experiment can be described thus: Cytotoxicity in human KB cells assessed as reduction in cell viability incubated for 72 hrs by SRB assay. The format is functional, cell-based. Summed up:
as §1

The next experiment deals with HepG2. Nature of the experiment: Cytotoxicity in human HepG2 cells assessed as reduction in cell viability incubated for 72 hrs by SRB assay. It is filed as functional, cell-based. To be noted: HepG2, 72 h. Summed up:
as §1

In a further experiment the test system is U-87 MG. Nature of the experiment: Cytotoxicity in human U87 cells assessed as reduction in cell viability incubated for 72 hrs by SRB assay. It is filed as functional, cell-based, U-87MG ATCC. Summed up:
as §1

Experiment [1] is described as follows: Selectivity index, ratio of IC50 for cytotoxicity in human NHDF cells to IC50 for cytotoxicity in human KB cells. Summed up: (§2)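 Selectivity index is the IC50 in normal HDF fibroblasts divided by the IC50 in the given cancer line.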
Experiment [2] can be described thus: Selectivity index, ratio of IC50 for cytotoxicity in human NHDF cells to IC50 for cytotoxicity in human A549 cells. Summed up:
as §2

Experiment [3] is described as follows: Selectivity index, ratio of IC50 for cytotoxicity in human NHDF cells to IC50 for cytotoxicity in human U87 cells. Summed up:
as §2

A short description of experiment [4]: Selectivity index, ratio of IC50 for cytotoxicity in human NHDF cells to IC50 for cytotoxicity in human HepG2 cells. Summed up: as §2
Experiment [5] in a line: Selectivity index, ratio of IC50 for cytotoxicity in human NHDF cells to IC50 for cytotoxicity in human HeLa cells. Summed up:
as §2

The structures appear in SMILES notation.

For the compound `O=c1[nH]c(=O)n([C@H]2C[C@H](O)[C@@H](Cn3cc(CNc4ccn([C@@H]5O[C@H](CO)[C@@H](O)C5(F)F)c(=O)n4)nn3)O2)cc1F`, the IC50 with NHDF was found to be 106 µM; in the experiment with A549 it was 79.3 µM; with HeLa it was 78.9 µM; with KB, 81.5 µM; with HepG2, 78.9 µM; in the experiment with U-87 MG, 80.3 µM.

As to `Nc1ccn([C@@H]2O[C@H](Cn3cc(COC(=O)Nc4ccn([C@@H]5O[C@H](CO)[C@@H](O)C5(F)F)c(=O)n4)nn3)[C@@H](O)C2(F)F)c(=O)n1`, the IC50 in the experiment with NHDF amounted to 15.8 µM; in the experiment with A549 it was 11.4 µM; with HeLa it was 12.4 µM; in the experiment on KB it was 11.3 µM; with HepG2 it was 10.8 µM; with U-87 MG it was 12.6 µM.

With `O=C(Nc1ccn([C@@H]2O[C@H](CO)[C@@H](O)C2(F)F)c(=O)n1)OCc1cn(C[C@H]2O[C@@H](n3ccc(NC(=O)OCc4ccccc4)nc3=O)C(F)(F)[C@@H]2O)nn1`, the concentration for half-maximal inhibition (IC50) in the experiment with NHDF was found to be 8.12 µM; in the experiment with A549 it was 2.11 µM; in the experiment with HeLa, 1.98 µM; in the experiment with KB, 2.01 µM; with HepG2, 2.21 µM; with U-87 MG it was 2.14 µM. The “Ratio IC50” value in experiment [1] stood at 4.04; in experiment [2] it was 3.85; in [3], 3.79; in experiment [4] it was 3.67; in experiment [5] it was 4.1.

With `Cc1cn([C@H]2C[C@H](O)[C@@H](Cn3cc(CNc4ccn([C@@H]5O[C@H](CO)[C@@H](O)C5(F)F)c(=O)n4)nn3)O2)c(=O)[nH]c1=O`, the IC50 in the experiment with NHDF turned out to be 152 µM; in the experiment on A549, 126 µM; with HeLa it was 129 µM; in the experiment on KB it was 131 µM; with HepG2 it was 130 µM; with U-87 MG it was 128 µM.

Take `Cc1cn([C@H]2C[C@H](O)[C@@H](Cn3cc(COC(=O)Nc4ccn([C@@H]5O[C@H](CO)[C@@H](O)C5(F)F)c(=O)n4)nn3)O2)c(=O)[nH]c1=O`: the IC50 with NHDF worked out at 16.9 µM; with A549, 13.4 µM; with HeLa, 13.5 µM; with KB, 13.1 µM; in the experiment with HepG2, 14.6 µM; in the experiment with U-87 MG, 13.5 µM.

As to `Cc1cn([C@H]2C[C@H](OC(=O)OC(C)(C)C)[C@@H](Cn3cc(CNc4ccn([C@@H]5O[C@H](CO)[C@@H](O)C5(F)F)c(=O)n4)nn3)O2)c(=O)[nH]c1=O`, the IC50 in the experiment with NHDF amounted to 14.2 µM; in the experiment with A549, 6.07 µM; in the experiment with HeLa, 6.3 µM; in the experiment with KB, 7.07 µM; in the experiment with HepG2, 6.34 µM; in the experiment on U-87 MG it was 6.97 µM.

For the compound `Cc1cn([C@H]2C[C@H](OC(=O)OC(C)(C)C)[C@@H](Cn3cc(COC(=O)Nc4ccn([C@@H]5O[C@H](CO)[C@@H](O)C5(F)F)c(=O)n4)nn3)O2)c(=O)[nH]c1=O`, the IC50 came out at 15 µM with NHDF; 8.5 µM with A549; 9.65 µM in the experiment on HeLa; 10.7 µM in the experiment on KB; 11.1 µM in the experiment on HepG2; 9.68 µM in the experiment on U-87 MG.

On to `O=C(Nc1ccn([C@@H]2O[C@H](Cn3cc(CNc4ccn([C@@H]5O[C@H](CO)[C@@H](O)C5(F)F)c(=O)n4)nn3)[C@@H](OC(=O)c3ccccc3)C2(F)F)c(=O)n1)c1ccccc1`, for which the IC50 in the experiment with NHDF was 14.2 µM; with A549 it was 6.01 µM; with HeLa, 5.41 µM; in the experiment on KB, 5.34 µM; in the experiment with HepG2, 5.82 µM; in the experiment on U-87 MG, 5.5 µM.

`CC(C)(C)OC(=O)O[C@@H]1[C@@H](Cn2cc(COC(=O)Nc3ccn([C@@H]4O[C@H](CO)[C@@H](O)C4(F)F)c(=O)n3)nn2)O[C@@H](n2ccc(NC(=O)OCc3ccccc3)nc2=O)C1(F)F`: the IC50 in the experiment on NHDF amounted to 4.69 µM; in the experiment with A549, 0.83 µM; in the experiment on HeLa, 0.97 µM; in the experiment on KB, 0.95 µM; in the experiment on HepG2 it was 1.01 µM; with U-87 MG, 1.09 µM. Further, the “Ratio IC50” value was 4.94 in [1]; 5.65 in [2]; 4.3 in experiment [3]; 4.64 in experiment [4]; 4.83 in experiment [5].

On to `O=C(Nc1ccn([C@@H]2O[C@H](CO)[C@@H](O)C2(F)F)c(=O)n1)OCc1cn(C[C@H]2O[C@@H](n3cc(F)c(=O)[nH]c3=O)C[C@@H]2O)nn1`, for which the IC50 was 10.2 µM in the experiment on NHDF; 8.01 µM with A549; 6.7 µM in the experiment with HeLa; 6.52 µM with KB; 7.66 µM in the experiment on HepG2; 7.56 µM in the experiment with U-87 MG.

`CC(C)(C)OC(=O)O[C@@H]1[C@@H](Cn2cc(COC(=O)Nc3ccn([C@@H]4O[C@H](CO)[C@@H](O)C4(F)F)c(=O)n3)nn2)O[C@@H](n2ccc(N)nc2=O)C1(F)F`: the IC50 is 8.81 µM with NHDF; 2.17 µM in the experiment with A549; 2.01 µM in the experiment on HeLa; 2.12 µM in the experiment with KB; 2.34 µM with HepG2; 2.21 µM in the experiment on U-87 MG. The “Ratio IC50” value in experiment [1] stood at 4.16; in experiment [2], 4.06; in experiment [3], 3.99; in experiment [4] it was 3.77; in experiment [5], 4.38.

Consider `Nc1ccn([C@@H]2O[C@H](Cn3cc(CNc4ccn([C@@H]5O[C@H](CO)[C@@H](O)C5(F)F)c(=O)n4)nn3)[C@@H](O)C2(F)F)c(=O)n1`, for which the IC50 came out at 29.3 µM with NHDF; 16.1 µM in the experiment on A549; 16.2 µM in the experiment on HeLa; 15.9 µM in the experiment on KB; 15.1 µM with HepG2; 16.5 µM with U-87 MG.

For the compound `O=C(Nc1ccn([C@@H]2O[C@H](CO)[C@@H](O)C2(F)F)c(=O)n1)OCc1cn(C[C@H]2O[C@@H](n3ccc(NC(=O)c4ccccc4)nc3=O)C(F)(F)[C@@H]2OC(=O)c2ccccc2)nn1`, the IC50 was found to be 9.12 µM in the experiment on NHDF; 3.32 µM in the experiment with A549; 3.22 µM in the experiment on HeLa; 3.13 µM in the experiment on KB; 3.51 µM with HepG2; 3.41 µM in the experiment with U-87 MG. Also, the “Ratio IC50” value in experiment [1] came to 2.91; in experiment [2], 2.75; in experiment [3], 2.67; in experiment [4] it was 2.6; in experiment [5] it was 2.83.

For `Nc1ccn([C@@H]2O[C@H](CO)[C@@H](O)[C@@H]2O)c(=O)n1` [CYTARABINE], the IC50 came to 4.99 µM in the experiment with NHDF, 3.47 µM in the experiment on A549 and 2.88 µM with U-87 MG. Also, the “Ratio IC50” value is recorded as 1.23 in [1]; 1.44 in experiment [2]; 1.73 in [3]; 1.75 in experiment [4]; 1.41 in [5].

Turning to `O=c1[nH]c(=O)n([C@H]2C[C@H](O)[C@@H](CO)O2)cc1F` [FLOXURIDINE], the IC50 in the experiment with NHDF was determined as 13.1 µM; with A549, 5.91 µM; with U-87 MG, 6.14 µM. The “Ratio IC50” value is on record as 1.5 in experiment [1]; 2.21 in experiment [2]; 2.13 in experiment [3]; 1.47 in [4]; 2.01 in experiment [5].
